Data as given in ChEMBL document CHEMBL4145524, “Chemoenzymatically synthesized GM3 analogues as potential therapeutic agents to recover nervous functionality after injury by inducing neurite outgrowth” (2018).
Active and inactive are the calls of the source. No cut-off for these calls is given here.

Experiments:
PC-12 [1] = assay: Induction of neuritogenesis in rat PC12 cells assessed as neurite bearing cells at 10 uM after 72 hrs by inverted microscopic analysis relative to control; assay type: functional
Method in brief: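 PC12 cells (ATCC; grown in DMEM, 10% heat-inactivated horse serum, 5% FBS, 37 °C, 5% CO2) seeded at 2×10^4/well on poly-L-lysine, attached 24 h, then 24 h in low-serum DMEM (1% horse serum, 0.5% FBS). Compound at 10 μM for 72 h, no NGF. Score cells with at least one neurite ≥2× cell-body diameter, ≥200 cells/sample; mean ± S.D., ≥3 repeats.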

PC-12 [2] = assay: Induction of neuritogenesis in NGF-induced rat PC12 cells assessed as neurite bearing cells at 10 uM cotreated with 25 ng/ml NGF after 72 hrs by inverted microscopic analysis relative to control; assay type: functional
Method in brief: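 PC12 cells plated on poly-L-lysine-coated wells at 2×10^4/well, switched to DMEM with 1% horse serum and 0.5% FBS for 24 h, then given compound together with NGF 25 ng/ml for 72 h. Inverted microscopy. Percentage of cells bearing at least one neurite twice the cell-body diameter, over ≥200 cells per sample; mean ± S.D., at least three experiments.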

Row | SMILES | Activity (PC-12 [1]) | Activity (PC-12 [2])
1 | CCCCCCCCCCCCC/C=C/[C@@H](O)[C@@H](N)CO[C@@H]1O[C@H](CO[C@]2(C(=O)O)C[C@H](O)[C@@H](NC(C)=O)[C@H]([C@@H](O)[C@H](O)CO)O2)[C@@H](O)[C@H](O)[C@H]1O | 26% | >30%
2 | CCCCCCCCCCCCC/C=C/[C@@H](O)[C@H](CO[C@@H]1O[C@H](CO[C@]2(C(=O)O)C[C@H](O)[C@@H](NC(C)=O)[C@H]([C@@H](O)[C@H](O)CO)O2)[C@H](O)[C@H](O)[C@H]1O)NC(=O)CCCCCCCCCCCCCCCCC | inactive | inactive
3 | CCCCCCCCCCCCC/C=C/[C@@H](O)[C@H](CO[C@@H]1O[C@H](CO[C@]2(C(=O)O)C[C@H](O)[C@@H](NC(C)=O)[C@H]([C@@H](O)[C@H](O)CO)O2)[C@@H](O)[C@H](O)[C@H]1O)NC(=O)CCCCCCCCCCCCCCCCC | inactive | inactive
4 | CCCCCCCCCCCCC/C=C/[C@@H](O)[C@H](CO[C@@H]1O[C@H](CO)[C@@H](O[C@@H]2O[C@H](CO)[C@H](O)[C@H](O[C@]3(C(=O)O)C[C@H](O)[C@@H](NC(=O)CCl)[C@H]([C@@H](O)[C@H](O)CO)O3)[C@H]2O)[C@H](O)[C@H]1O)NC(=O)CCCCCCCCCCCCCCCCC | 8% | inactive
5 | CCCCCCCCCCCCC/C=C/[C@@H](O)[C@@H](N)CO[C@@H]1O[C@H](CO[C@]2(C(=O)O)C[C@H](O)[C@@H](NC(C)=O)[C@H]([C@@H](O)[C@H](O)CO)O2)[C@H](O)[C@H](O)[C@H]1O | 9% | inactive
6 | CCCCCCCCCCCCC/C=C/[C@@H](O)[C@H](CO[C@@H]1O[C@H](CO)[C@H](O)[C@H](O[C@]2(C(=O)O)C[C@H](O)[C@@H](NC(C)=O)[C@H]([C@@H](O)[C@H](O)CO)O2)[C@H]1O)NC(=O)CCCCCCCCCCCCCCCCC | inactive | inactive
7 | CCCCCCCCCCCCC/C=C/[C@@H](O)[C@@H](N)CO[C@@H]1O[C@H](CO)[C@H](O)[C@H](O[C@]2(C(=O)O)C[C@H](O)[C@@H](NC(C)=O)[C@H]([C@@H](O)[C@H](O)CO)O2)[C@H]1O | 6% | Active
